Compound activity as filed in PubChem BioAssay.
CCR6 antagonist = CCR6 (human) receptor antagonism. P51684. CHO-K1 CCR6 PathHunter beta-arrestin, luminescence, CCL20-stimulated. inhibition, % at 20 µM. hit rate 0.49% among 340,000;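 active means compounds whose inhibition of the agonist-driven luminescence signal at 20 µM reaches about 50%, limit read from the data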;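 further: cells stimulated with CCL20 at 14 nM final; plate controls were DMSO with CCL20 for no effect and DMSO without agonist for full effect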
Target sequence (P51684 whole entry, looked up): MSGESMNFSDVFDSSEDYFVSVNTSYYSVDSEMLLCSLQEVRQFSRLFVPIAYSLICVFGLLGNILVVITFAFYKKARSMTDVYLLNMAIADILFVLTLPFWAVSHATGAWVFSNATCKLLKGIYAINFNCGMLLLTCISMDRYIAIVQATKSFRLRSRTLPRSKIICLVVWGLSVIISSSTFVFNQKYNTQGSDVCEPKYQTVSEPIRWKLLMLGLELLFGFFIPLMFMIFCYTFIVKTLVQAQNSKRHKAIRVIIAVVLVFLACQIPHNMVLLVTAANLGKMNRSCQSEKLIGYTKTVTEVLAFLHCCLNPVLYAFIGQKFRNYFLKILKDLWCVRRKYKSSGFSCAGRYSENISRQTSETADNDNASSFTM
CXCR6 block = CXCR6 (human) receptor inhibition; O00574; CHO-K1 PathHunter CXCR6 beta-arrestin, luminescence; AID 602244; inhibition, % at 20 µM; hit rate 0.36% among 360,000; in the data active means inhibition above about 34%, passing the limit was not always enough;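 further: antagonist mode with CXCL16 agonist at 10 nM final; 0% = 10 nM CXCL16 with DMSO and 100% = unstimulated wells without agonist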
APJ antag = APJ receptor antagonism | AID 2521 | CHO-K1 APJ beta-arrestin complementation, luminescence | hit rate 0.32% among 330,000 | P35414 | inhibition, % at 20 µM;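 active means inhibition above about 40% at 20 µM, limit read from the data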;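 further: cells challenged with 10 nM apelin-13 agonist together with compound; plate controls were apelin-13 plus DMSO wells for no effect and DMSO wells lacking apelin-13 for full effect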
DAGLB inh = diacylglycerol lipase beta (human) inhibition; Q8NCG7; HEK293T DAGLB membrane lysate, EnzChek fluorogenic substrate; inhibition, % at 5.17 µM; hit rate 0.059% among 340,000; in the data active means inhibition above about 34%;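 further: 0% = enzyme with vehicle and 100% = wells lacking enzyme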
APJ agonist = activates the human apelin receptor APJ. P35414. CHO-K1 APJ PathHunter beta-arrestin, luminescence; 0% DMSO wells, 100% apelin. activation, % at 20 µM. hit rate 0.11% among 330,000;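 active means activation more than six SD over the plate average, tested at 20 µM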;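 further: 0% = DMSO alone and 100% = apelin-13 at 10 nM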
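Material: engineered CHO-K1 APJ arrestin reporter cells; amount: 1000 CHO-K1 reporter cells seeded per well; incubation: compound stimulation 90 min at 25 °C, detection 60 min; signal: luminescent beta-gal fragment complementation, chemiluminescent substrate; read-out basis: APJ agonist activity; controls: DMSO-only wells as negative, 10 nM Apelin-13 as positive control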
hiPSC survival = increases survival of single human iPS cells. hiPSC single-cell survival, ATPlite luminescence; 100% = ROCK inhibitor wells, 0% = DMSO. survival enhancement, % at 20 µM. hit rate 0.044% among 360,000; in the data active means survival enhancement above about 18%;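 further: cells exposed to compounds for 16 hours before the ATP read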
The depositor's hits bear a star. The list is not random: actives were taken first. Their share in the collection is about 0.86%.

Results for O=C1C(Cl)=C(N2CCN(c3ccccc3[N+](=O)[O-])CC2)C(=O)c2ccccc21 ?
CXCR6 block: 42*; DAGLB inh: 12; hiPSC survival: -5

What do the screens show for `CCCCn1c(SCC(=O)c2c(N)n(C3CC3)c(=O)[nH]c2=O)nc2cc(S(N)(=O)=O)ccc21`?
CCR6 antagonist: 0; CXCR6 block: 3; APJ antag: 11; DAGLB inh: 0; APJ agonist: -2; hiPSC survival: 1

Results for Cn1c(=O)[nH]c(=O)c2c1nc(N1CCCCCC1)n2CCOc1ccccc1 ?
CCR6 antagonist: 6; CXCR6 block: -6; APJ antag: 6; DAGLB inh: 3; APJ agonist: -3; hiPSC survival: 1

What do the screens show for `Cc1onc(NC(=O)c2ccc(Cl)cc2Cl)c1Br`?
CCR6 antagonist: 13; CXCR6 block: -5; APJ antag: 7; DAGLB inh: -1; APJ agonist: -4; hiPSC survival: 0

What do the screens show for `Cc1ccc(OCC(=O)NNC(=S)NC(=O)C(C)(C)C)c(Br)c1`?
CCR6 antagonist: 59*; CXCR6 block: 38; APJ antag: 10; DAGLB inh: -1; APJ agonist: -5; hiPSC survival: 0

How did O=S(=O)(Nc1cccc2ncccc12)c1cccs1 do in these assays?
CCR6 antagonist: 88*; CXCR6 block: 79*; APJ antag: 88*; DAGLB inh: -2; APJ agonist: -14; hiPSC survival: -2

What do the screens show for `CCN(CC)CCOC(=O)/C=C/c1ccccc1`?
CCR6 antagonist: 14; CXCR6 block: -1; APJ antag: 15; DAGLB inh: 3; APJ agonist: -3; hiPSC survival: 0

How did CC1=NN(C(=O)c2ccccc2)C(O)(c2ccc(Br)cc2)C1 (stereo not drawn) do in these assays?
CCR6 antagonist: 55*; CXCR6 block: 34; APJ antag: 24; DAGLB inh: -1; APJ agonist: -5; hiPSC survival: 0

Results for O=[N+]([O-])c1cc(O)c2ncccc2c1 ?
CCR6 antagonist: 54*; APJ antag: -58; APJ agonist: 3

How did O=C1C(Cc2ccccc2)Nc2ncnc(N3CCCCC3)c2N1Cc1ccc(Cl)cc1 (stereo not drawn) do in these assays?
CCR6 antagonist: 51*; CXCR6 block: 28; APJ antag: -9; DAGLB inh: 2; APJ agonist: -15; hiPSC survival: 0

What do the screens show for `N#C/C(=C\c1ccc(O)cc1)c1nc2ccccc2o1`?
CCR6 antagonist: 40; CXCR6 block: 23; APJ antag: 45*; DAGLB inh: -15; APJ agonist: -5; hiPSC survival: 1

Results for Cc1cccc(C)c1NC(=O)c1nc(S(=O)(=O)Cc2ccccc2)ncc1Cl ?
CCR6 antagonist: 55*; CXCR6 block: 54*; APJ antag: -4; DAGLB inh: 0; APJ agonist: -8; hiPSC survival: 0

Results for COC(=O)C1=NN(C(=O)c2cccc(Br)c2)C(O)(c2ccc(Cl)cc2)C1 (stereo not drawn) ?
CXCR6 block: 45*; APJ antag: 5; DAGLB inh: 15; APJ agonist: 0; hiPSC survival: 0

What do the screens show for `Cc1cccc(CS(=O)(=O)c2nnc([C@H](Cc3ccccc3)NC(=O)OC(C)(C)C)o2)c1`?
CCR6 antagonist: 91*; CXCR6 block: 61*; APJ antag: 14; DAGLB inh: 5; APJ agonist: 0; hiPSC survival: 0

What do the screens show for `Cc1ccc(N=Nc2c(N)[nH]n3c(=O)cc(C)nc23)cc1`?
CCR6 antagonist: 15; CXCR6 block: -1; DAGLB inh: 5; hiPSC survival: 1

How did O=C(Nc1cccc(Cl)c1)c1cc(N=Nc2ccc([N+](=O)[O-])cc2Cl)ccc1O do in these assays?
CCR6 antagonist: 100*; CXCR6 block: 64*; APJ antag: 56*; DAGLB inh: 16; APJ agonist: -11; hiPSC survival: -1

What do the screens show for `CC1CCN(Cc2c(C(=O)N/N=C/c3cc(Cl)ccc3O)nnn2-c2nonc2N)CC1`?
CCR6 antagonist: 50*; CXCR6 block: 5; APJ antag: 8; DAGLB inh: 7; APJ agonist: 1; hiPSC survival: -1

How did CCOc1ccc(C(=O)NN2C(=S)NC(C)(C)C=C2C)cc1 do in these assays?
CCR6 antagonist: 12; CXCR6 block: 0; APJ antag: 10; DAGLB inh: -2; APJ agonist: 3; hiPSC survival: 0

Results for COc1cc([N+](=O)[O-])ccc1NC(=O)CCCOc1ccccc1 ?
CCR6 antagonist: 18; CXCR6 block: -2; APJ antag: 6; DAGLB inh: -7; APJ agonist: -2; hiPSC survival: -3

Results for O=C(Cc1ccccc1)Nc1ccc2[nH]ncc2c1 ?
CCR6 antagonist: -7; CXCR6 block: -6; APJ antag: -1; DAGLB inh: 1; APJ agonist: -3; hiPSC survival: 2

How did SC(COCc1ccccc1)CN1CCN(Cc2ccc3c(c2)OCO3)CC1 (stereo not drawn) do in these assays?
CCR6 antagonist: 64*; CXCR6 block: 26; APJ antag: -9; DAGLB inh: -21; APJ agonist: -3; hiPSC survival: 1

How did Cc1ccccc1C(=O)/C(C#N)=N/Nc1c(C)n(C)n(-c2ccccc2)c1=O do in these assays?
CCR6 antagonist: 48; CXCR6 block: 45*; DAGLB inh: 2; hiPSC survival: 1

How did COc1ccc(C(=O)CC(=O)C(=O)Nc2cccc(F)c2)cc1 do in these assays?
CCR6 antagonist: 19; CXCR6 block: 13; APJ antag: 5; DAGLB inh: 2; APJ agonist: -1; hiPSC survival: -1

Results for CCc1ccc(S(=O)(=O)Nc2ccc(O)c3c(=O)cc(-c4ccccc4Cl)oc23)cc1 ?
CCR6 antagonist: 22; CXCR6 block: 6; APJ antag: 14; DAGLB inh: -2; APJ agonist: 2; hiPSC survival: -3

How did O=C(N/N=C/c1ccc(-c2ccccc2Cl)o1)c1ccccc1 do in these assays?
CCR6 antagonist: 10; CXCR6 block: -5; APJ antag: 1; DAGLB inh: -3; APJ agonist: -3; hiPSC survival: 0

What do the screens show for `COc1cc(C=C2C(=O)OC(c3ccccc3)OC2=O)cc(Br)c1O` (stereo not drawn)?
CCR6 antagonist: 16; CXCR6 block: 5; APJ antag: 5; DAGLB inh: -5; APJ agonist: 0; hiPSC survival: 0

What do the screens show for `O=C1C(NS(=O)(=O)c2ccccc2)=C(N2CCN(c3ccc(F)cc3)CC2)C(=O)c2ccccc21`?
CCR6 antagonist: 25; CXCR6 block: 15; APJ antag: -13; DAGLB inh: 27; APJ agonist: 2; hiPSC survival: 0

How did CN(C)c1nc(=NCc2ccco2)ss1 do in these assays?
CCR6 antagonist: 104*; CXCR6 block: 100*; DAGLB inh: -2; hiPSC survival: 1

How did CCc1cccc(C)c1NC(=S)N(CCOC)C(C)c1ccco1 (stereo not drawn) do in these assays?
CCR6 antagonist: 21; CXCR6 block: 7; APJ antag: 2; DAGLB inh: -5; APJ agonist: -5; hiPSC survival: 1

Results for C=C(C)CN1CCN(S(=O)(=O)c2ccc(C)c(N(C)S(=O)(=O)c3ccc(C)cc3)c2C)CC1 ?
CCR6 antagonist: 5; CXCR6 block: 6; APJ antag: 10; DAGLB inh: -16; APJ agonist: -1; hiPSC survival: 12
